In the M2OR odorant receptor database:

molecular target: T1, UniProt Q8VGW5; settings: stereoisomer not certain
T1 sequence (whole entry): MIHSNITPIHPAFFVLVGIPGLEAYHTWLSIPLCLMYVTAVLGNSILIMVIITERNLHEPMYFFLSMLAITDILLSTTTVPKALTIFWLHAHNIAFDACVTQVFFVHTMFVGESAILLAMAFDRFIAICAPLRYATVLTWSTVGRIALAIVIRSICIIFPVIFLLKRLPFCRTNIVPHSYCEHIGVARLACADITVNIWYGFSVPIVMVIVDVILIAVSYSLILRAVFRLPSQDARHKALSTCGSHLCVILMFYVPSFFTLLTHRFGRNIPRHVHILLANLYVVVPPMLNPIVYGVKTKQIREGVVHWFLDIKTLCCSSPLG
Procedure, shortened: (§1)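 Transient luciferase assays in mammalian cell lines were common, though methods varied by source. The values come from published papers and their supplementary material, with extra details from the original authors when needed. Responsive refers to a measured signal the original authors judged statistically different from baseline, and non-responsive (inactive) to the remainder.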
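Note: active if original authors judged signal statistically different from baseline.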

Row | SMILES | odorant receptor agonist call
1 | CCCCCCCCC(=O)O | inactive
2 | CCCCCCCCCO | inactive
3 | CCCCCCO | inactive
4 | CCCCCCCCCC(=O)[O-].[H+] | inactive
5 | CCCCCCCCO | inactive
6 | CCCCCCCO | inactive

molecular target: T2, UniProt Q8VGX3; settings: stereoisomer not certain
T2 sequence (whole entry): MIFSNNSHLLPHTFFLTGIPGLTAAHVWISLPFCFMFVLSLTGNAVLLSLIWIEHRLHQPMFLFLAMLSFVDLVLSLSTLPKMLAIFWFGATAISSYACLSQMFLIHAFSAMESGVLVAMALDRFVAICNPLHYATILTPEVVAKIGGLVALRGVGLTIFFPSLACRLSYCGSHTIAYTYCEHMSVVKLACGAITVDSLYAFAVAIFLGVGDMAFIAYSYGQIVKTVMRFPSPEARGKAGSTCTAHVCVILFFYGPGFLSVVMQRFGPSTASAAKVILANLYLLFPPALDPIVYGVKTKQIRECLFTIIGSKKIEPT
Procedure, shortened: as §1

Row | SMILES | odorant receptor agonist call
7 | CCCCCCCCC(=O)O | inactive
8 | CCCCC(=O)O | inactive
9 | CC(C)=CCCC(C)CCO (stereo not given) | inactive
10 | CCCCCCCCCO | inactive
11 | CCCCCCCC(C)=O | inactive
12 | O=C1Cc2ccccc2O1 | inactive
13 | CCCC(=O)C(C)=O | inactive
14 | CC(=O)OCC=C(C)C | inactive
15 | CCCCCC=O | inactive
16 | CC(=O)Oc1ccccc1 | inactive
17 | COc1cc(C(=O)O)ccc1O | inactive
18 | CCCCCC(=O)CC | inactive
19 | CCCCCCCCCS | inactive
20 | CCCCCCO | inactive
21 | CCOC(=O)C(C)C | inactive
22 | c1ccccc1 | inactive

Row | SMILES | odorant receptor agonist call
23 | CCCCCCOC(C)=O | inactive
24 | CCC(=O)O | inactive
25 | CCCCCCCCS | inactive
26 | C=C(C)C1CCC(C)C(=O)C1 (stereo not given) | inactive
27 | O=C(c1ccccc1)c1ccccc1 | inactive
28 | CCCCC(=O)CC | inactive
29 | CCCCC(C)=O | inactive
30 | CCCCCCCCCC(=O)[O-].[H+] | inactive
31 | CCCCOC=O | inactive
32 | CCCCCCCCCCO | inactive
33 | CCCCCCCCO | inactive
34 | CCCCCC1=C(C)CCC1=O | inactive
35 | C=CCOC(=O)CCCCCC | inactive
36 | CCCCCCCO | inactive
37 | CC(C)=CCCC(C)=CCO | inactive
38 | CCC(=O)C(=O)CC | inactive

molecular target: T3, UniProt Q8VGX5; settings: stereoisomer not certain
T3 sequence (whole entry): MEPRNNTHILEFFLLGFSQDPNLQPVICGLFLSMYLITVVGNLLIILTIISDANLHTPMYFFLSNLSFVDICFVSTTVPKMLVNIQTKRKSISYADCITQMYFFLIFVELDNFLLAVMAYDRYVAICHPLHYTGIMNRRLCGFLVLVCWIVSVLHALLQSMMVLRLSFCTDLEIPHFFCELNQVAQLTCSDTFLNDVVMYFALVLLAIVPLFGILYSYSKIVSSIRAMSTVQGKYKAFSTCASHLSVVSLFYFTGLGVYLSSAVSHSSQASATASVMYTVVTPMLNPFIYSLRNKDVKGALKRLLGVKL
Procedure, shortened: as §1

Row | SMILES | odorant receptor agonist call
39 | CCCCCCCCC(=O)O | inactive
40 | CCCCC(=O)O | inactive
41 | CC(C)=CCCC(C)CCO (stereo not given) | inactive
42 | CCCCCCCCCO | inactive
43 | CCCCCCCC(C)=O | inactive
44 | O=C1Cc2ccccc2O1 | active
45 | CCCC(=O)C(C)=O | inactive
46 | CC(=O)OCC=C(C)C | active
47 | CCCCCC=O | inactive
48 | CC(=O)Oc1ccccc1 | active
49 | COc1cc(C(=O)O)ccc1O | inactive
50 | CCCCCC(=O)CC | inactive
51 | CCCCCCCCCS | inactive
52 | CCCCCCO | inactive
53 | CCOC(=O)C(C)C | inactive
54 | c1ccccc1 | inactive

Row | SMILES | odorant receptor agonist call
55 | CCCCCCOC(C)=O | inactive
56 | CCC(=O)O | inactive
57 | CCCCCCCCS | inactive
58 | C=C(C)C1CCC(C)C(=O)C1 (stereo not given) | active
59 | O=C(c1ccccc1)c1ccccc1 | inactive
60 | CCCCC(=O)CC | inactive
61 | CCCCC(C)=O | inactive
62 | CCCCCCCCCC(=O)[O-].[H+] | inactive
63 | CCCCOC=O | inactive
64 | CCCCCCCCCCO | inactive
65 | CCCCCCCCO | inactive
66 | CCCCCC1=C(C)CCC1=O | active
67 | C=CCOC(=O)CCCCCC | inactive
68 | CCCCCCCO | inactive
69 | CC(C)=CCCC(C)=CCO | active
70 | CCC(=O)C(=O)CC | inactive
